These results are taken from article PMC7451030 (European journal of medicinal chemistry, 2020).

The target of data set [1] is T1, human GLUT1 (Homo sapiens, UniProt P11166).
T1 sequence (P11166 1-492): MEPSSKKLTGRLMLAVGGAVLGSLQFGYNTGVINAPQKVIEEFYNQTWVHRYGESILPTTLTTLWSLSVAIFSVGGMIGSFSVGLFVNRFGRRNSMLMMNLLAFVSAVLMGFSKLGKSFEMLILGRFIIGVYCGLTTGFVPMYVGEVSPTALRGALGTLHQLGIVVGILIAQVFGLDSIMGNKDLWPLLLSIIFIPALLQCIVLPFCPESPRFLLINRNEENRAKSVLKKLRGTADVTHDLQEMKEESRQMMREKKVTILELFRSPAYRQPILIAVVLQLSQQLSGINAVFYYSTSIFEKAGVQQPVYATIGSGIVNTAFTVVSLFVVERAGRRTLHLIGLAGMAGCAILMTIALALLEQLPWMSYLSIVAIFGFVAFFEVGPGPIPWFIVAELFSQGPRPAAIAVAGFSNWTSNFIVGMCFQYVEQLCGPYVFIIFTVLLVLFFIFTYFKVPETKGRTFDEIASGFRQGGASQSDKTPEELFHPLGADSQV
Kind of data set: GLUT1 transport assay. As to conditions: 100 μM compound. It counts as cell-based. A digest of the protocol:
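hxt0 yeast VW4000fgy1 expressing human GLUT1 was grown at 30 °C in SC-uracil with 2% maltose for 2–3 days, then 2% glucose for 1–2 days. Cells were resuspended in PBS pH 7.4 at OD600 ~10 and given 100 µM compound (1% DMSO final). Uptake of 5 mM 14C-glucose ran 10 min, then ice-cold KPi/LiCl quench pH 5.5, filtration and scintillation counting. Activity was taken relative to 1% DMSO and 200 µM phloretin.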

In data set [2] the target is T2, human GLUT4 (Homo sapiens, UniProt P14672).
T2 sequence (P14672 1-509): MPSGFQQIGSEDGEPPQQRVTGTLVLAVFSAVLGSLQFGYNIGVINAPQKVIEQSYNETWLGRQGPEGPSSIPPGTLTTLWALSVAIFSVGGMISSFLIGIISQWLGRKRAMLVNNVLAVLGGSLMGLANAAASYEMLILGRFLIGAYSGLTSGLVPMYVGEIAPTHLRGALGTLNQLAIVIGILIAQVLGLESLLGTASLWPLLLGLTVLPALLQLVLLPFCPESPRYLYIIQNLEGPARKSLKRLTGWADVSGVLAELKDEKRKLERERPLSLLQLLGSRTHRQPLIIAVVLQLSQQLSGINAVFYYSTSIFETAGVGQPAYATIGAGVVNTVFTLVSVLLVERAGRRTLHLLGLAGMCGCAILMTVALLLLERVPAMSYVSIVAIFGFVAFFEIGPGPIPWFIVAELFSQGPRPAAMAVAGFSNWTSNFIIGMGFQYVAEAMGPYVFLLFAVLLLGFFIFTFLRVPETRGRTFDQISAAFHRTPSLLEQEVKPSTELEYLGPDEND
Kind of data set: GLUT4 transport assay. The format is cell-based. As to conditions: 100 μM compound. An outline of the steps:
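GLUT4 was expressed in hxt0 yeast VW4000fgy1erg4 grown at 30 °C in SC-uracil with 1% maltose, then 0.2% glucose. Washed cells were assayed in PBS pH 7.4 at OD600 ~10 with 100 µM compound (1% DMSO final) and 5 mM 14C-glucose for 10 min. The reaction was stopped with cold KPi/LiCl pH 5.5, then filtered and counted by scintillation. Values are relative to 1% DMSO and 200 µM phloretin controls.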

For data set [3], the system named is human GLUT5. Put plainly: GLUT5 transport assay. The format is cell-based. As to conditions: 100 μM compound; 10 mM C14-fructose. A digest of the protocol:
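VW4000 hxt0 yeast carrying human GLUT5 was grown for 1 day in YEP with 2% maltose and 100 µg/ml G418, then 1–2 days in 2% fructose with G418, at 30 °C. Cells in PBS pH 7.4 at OD600 ~10 received 100 µM compound (1% DMSO final) and 10 mM 14C-fructose for 10 min. Cold quench pH 5.5 and filtration followed, with scintillation read-out. Controls: 1% DMSO and 100 µM MSNBA.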

For data set [4], the system named is CEM cells. Kind of data set: Cell cycle analysis by flow cytometry. It counts as cell-based, human. The conditions noted are these: CEM, 10, 25 or 50 μM, 72 h. In general terms: In flow cytometry, cells or beads pass a laser one at a time.
Data set [5] has as its system p-mTOR, CDK2, GRP78 and Caspase 3 in F18-treated cells. Kind of data set: Western blotting of cell signaling proteins. It counts as cell-based, human. The conditions noted are these: 10 μM, 6 h. A digest of the protocol: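 Treated cells were washed in cold PBS and lysed in Laemmli buffer (62.5 mM Tris-HCl pH 6.8, 10% glycerol, 2% SDS) with protease inhibitors, then sonicated and protein quantified. Membranes were blocked 45 min in PBS-Tween-5% milk. Primary antibodies ran 3 h and secondary 1 h, both at room temperature. Controls: untreated and staurosporine.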

The subject of data set [6] is normal WBCs. Kind of data set: MTT viability assay on non-transformed WBCs. It counts as cell-based, human. As to conditions: 187.2 μM vs 1.7 μM. (Tetrazolium dyes change colour on reduction, which living cells bring about.)
The test system of data set [7] is CEM xenograft tumor. The conditions noted are these: for xenograft volume of untreated group relative to treated group: SCID mice, CEM xenograft, doxorubicin 20 mg/kg i.p., F18 50 mg/kg i.p., 18 days.
A short description of data set [8]: Differential Nuclear Staining. The conditions noted are these: human. The format is cell-based. A digest of the protocol:
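CC50 determined by DNS assay in CCRF-CEM (RPMI) and in non-cancerous HS-27 fibroblasts (DMEM). Both media had 10% FBS and penicillin/streptomycin, at 37 °C and 5% CO2. Cells were seeded at 10,000/well (HS-27 at 3,000/well) and treated at 0.5–100 µM for 48 h, in quadruplicate. Hoechst and PI were added 2 h before imaging. Controls: DMSO, H2O2 and untreated. Ratio = HS-27 CC50 / CEM CC50.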

Data set [9] deals with GLUT1. As to conditions: read-out: GLUT1 IC50; commercially available GLUT1 inhibitor; cited from earlier work.

Take `Cc1cccc2sc(NC(=O)CN3C(=O)S/C(=C/c4ccco4)C3=O)nc12` [Compound F8, 2-(5-(Furan-2-ylmethylene)-2,4-dioxothiazolidin-3-yl)-N-(4-methylbenzo[d]thiazol-2-yl)acetamide]: in [1], the “decrease of relative transport activity of GLUT1, primary screen” value is reported as “at least 50%”. Besides, the “decrease of relative transport activity of GLUT4, primary screen” value in [2] was “at least 50%”.
Regarding `O=C(CN1C(=O)S/C(=C/c2ccco2)C1=O)Nc1ccc([N+](=O)[O-])cc1` [Compound F14, 2-(5-(Furan-2-ylmethylene)-2,4-dioxothiazolidin-3-yl)-N-(4-nitrophenyl) acetamide], in [1], the “decrease of relative transport activity of GLUT1, primary screen” value was “did not inhibit”. For the same molecule, the “decrease of relative transport activity of GLUT4, primary screen” value in data set [2] is “did not inhibit”. Further, in data set [3], the “inhibition of GLUT5 transport activity, primary screen” value (from here on “inhibition”) is “did not inhibit”.
On to `O=C(CN1C(=O)S/C(=C/c2ccco2)C1=O)Nc1nc2ccccc2s1` [Compound F18, N-(benzo[d]thiazol-2-yl)-2-(5-(furan-2-ylmethylene)-2,4-dioxothiazolidin-3-yl)acetamide], for which, in [1], the “GLUT1 relative activity retained” value is recorded as “almost completely” and the “decrease of relative transport activity of GLUT1, primary screen” value was “at least 50%”. Besides, the “decrease of relative transport activity of GLUT4, primary screen” value in data set [2] is “at least 50%”. In addition, in [3], the “inhibition” value is recorded as “neither F18 nor F19 affected the transport activity of GLUT5”. In addition, the cell cycle effect result in data set [4] is on record as “arrest of the cell cycle in the sub G0/G1phase”. In addition, in [5], the “caspase 3” value is “activation”, the “level of CDK2” value is reported as “decrease”, the “level of endoplasmic stress marker GRP78” value is listed as “increase” and the “level of phosphorylated mTOR” value was “decrease”. Moreover, the “ratio of IC50 WBCs to CEM cell line” value in data set [6] is 100 times. Further, the “xenograft volume of untreated group relative to treated group” value in data set [7] is about 2 times. The “weight loss or signs of toxicity” value in data set [7] (mouse, in vivo, ip, 50 mg/kg) was “no considerable weight loss or any other noticeable signs of toxicity”.
`O=C(CN1C(=O)S/C(=C/c2ccco2)C1=O)Nc1ccc(Cl)c(Cl)c1` [Compound F19, N-(3,4-dichlorophenyl)-2-(5-(furan-2-ylmethylene)-2,4-dioxothiazolidin-3-yl) acetamide]: the “decrease of relative transport activity of GLUT1, primary screen” value in data set [1] was “at least 50%”. Further, the “decrease of relative transport activity of GLUT4, primary screen” value in data set [2] is “at least 50%”. In data set [3], the “inhibition” value is “neither F18 nor F19 affected the transport activity of GLUT5”. Besides, the selectivity ratio at 48 h in data set [8] was over 12.8.
For orientation: IC50 means the concentration needed to halve the response being measured. Take `CC(=O)CC(=O)Nc1ccc(Cl)c(C(F)(F)F)c1` [Fasentin]: in data set [9], the IC50 was 10 µM.
For `COc1cccc2c1C(=O)c1c(O)c3c(c(O)c1C2=O)C[C@@](O)(C(=O)CO)C[C@@H]3O[C@H]1C[C@H](N)[C@H](O)[C@H](C)O1` [doxorubicin, reference compound], in [7], the “xenograft volume of untreated group relative to treated group” value was “approximately 1.5 times”.
